Test results taken from paper PMC11612064 (EJNMMI Radiopharmacy and Chemistry, 2024).

Columns and labels:
ACE2 = ACE2 (Homo sapiens, UniProt Q9BYF1); assay: In vivo biodistribution studies; design: species or system humanized ACE2 mice; details: 30 min after injection, i.v. tail vein 3.7 MBq/kg, mean ± SD, n = 3
In short: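 Male humanized ACE2 knock-in mice (C57BL/6 background, 6 weeks old) under 1.5% isoflurane, kept warm, received the ¹⁸F-labelled test compound by lateral tail vein and were killed by cervical dislocation 30 min later. Organs were weighed and gamma-counted, decay-corrected to euthanasia, and reported as %ID/g. Anti-ACE2 IHC AOD (integrated optical density/area) was linearly regressed against %ID/g.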

human ACE2 = details: ref Wang et al. [2024], Joshi et al. [2016]; cited from earlier work
human testicular ACE = details: ref Wang et al. [2024], Joshi et al. [2016]; cited from earlier work
[1] = biological target: bovine carboxypeptidase A; details: ref Wang et al. [2024], Joshi et al. [2016]; cited from earlier work

Chain of ACE2 (Q9BYF1 18-805): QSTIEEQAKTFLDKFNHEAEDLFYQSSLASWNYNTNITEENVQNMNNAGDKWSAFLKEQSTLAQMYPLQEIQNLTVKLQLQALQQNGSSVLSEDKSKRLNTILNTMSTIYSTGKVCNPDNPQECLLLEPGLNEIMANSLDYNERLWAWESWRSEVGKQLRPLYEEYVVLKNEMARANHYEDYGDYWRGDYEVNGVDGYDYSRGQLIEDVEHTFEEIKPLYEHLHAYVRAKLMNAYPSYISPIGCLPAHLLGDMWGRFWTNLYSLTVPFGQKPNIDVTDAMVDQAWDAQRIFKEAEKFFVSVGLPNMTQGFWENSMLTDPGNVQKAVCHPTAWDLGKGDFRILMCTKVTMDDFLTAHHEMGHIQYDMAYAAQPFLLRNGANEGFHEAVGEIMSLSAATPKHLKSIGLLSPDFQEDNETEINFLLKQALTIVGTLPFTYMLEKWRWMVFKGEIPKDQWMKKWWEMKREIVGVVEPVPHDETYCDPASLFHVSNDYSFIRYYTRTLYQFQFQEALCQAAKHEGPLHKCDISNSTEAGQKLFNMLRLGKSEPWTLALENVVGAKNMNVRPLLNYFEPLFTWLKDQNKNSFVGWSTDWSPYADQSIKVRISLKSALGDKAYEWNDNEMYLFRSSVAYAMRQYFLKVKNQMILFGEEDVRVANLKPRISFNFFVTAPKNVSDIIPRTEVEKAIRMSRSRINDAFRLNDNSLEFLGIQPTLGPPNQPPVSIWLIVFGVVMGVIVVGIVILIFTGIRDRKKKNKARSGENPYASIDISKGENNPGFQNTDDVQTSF

For `CC(C)C[C@H](N[C@@H](Cc1cncn1Cc1cc([18F])cc(Cl)c1)C(=O)O)C(=O)O` [^18F-MLN-4760], the “Tissue uptake, Belly fat” value (ACE2) was 0.48 ± 0.45 %ID/g, the “Tissue uptake, Cerebellum” value (ACE2) was 0.40 ± 0.22 %ID/g and the “Tissue uptake, Cerebrum” value (ACE2) was 3.18 ± 4.31 %ID/g. For the same compound, the “Tissue uptake, Eyeball” value (ACE2) was 2.84 ± 0.74 %ID/g, the “Tissue uptake, Heart” value (ACE2) was 3.26 ± 0.28 %ID/g and the “Tissue uptake, Kidneys” value (ACE2) was 4.73 ± 0.58 %ID/g. The “Tissue uptake, Large intestine” value (ACE2) was 3.34 ± 1.88 %ID/g, the “Tissue uptake, Liver” value (ACE2) was 2.31 ± 0.77 %ID/g and the “Tissue uptake, Lung” value (ACE2) was 2.49 ± 1.09 %ID/g. For the same compound, the “Tissue uptake, Medulla” value (ACE2) was 1.83 ± 0.27 %ID/g, the “Tissue uptake, Muscle” value (ACE2) was 2.27 ± 0.75 %ID/g and the “Tissue uptake, Oesophagus” value (ACE2) was 11.32 ± 4.13 %ID/g. For the same compound, the “Tissue uptake, Parotid” value (ACE2) was 1.93 ± 0.79 %ID/g, the “Tissue uptake, Shoulder fat” value (ACE2) was 2.84 ± 1.56 %ID/g and the “Tissue uptake, Small intestine” value (ACE2) was 2.74 ± 0.90 %ID/g. For the same compound, the “Tissue uptake, Spleen” value (ACE2) was 1.58 ± 2.11 %ID/g, the “Tissue uptake, Stomach” value (ACE2) was 3.34 ± 2.71 %ID/g and the “Tissue uptake, Testicles” value (ACE2) was 2.91 ± 1.95 %ID/g.

For `CC(C)C[C@H](N[C@@H](Cc1cncn1Cc1cc(Cl)cc(Cl)c1)C(=O)O)C(=O)O` [MLN-4760], the IC50 (human ACE2) is listed as 0.00044 µM, the IC50 (human testicular ACE) is listed as greater than 100 µM and the IC50 [1] is listed as 27 µM.
